Test results published in ChEMBL document CHEMBL2440038, “Arylthioamides as H2S Donors: l-Cysteine-Activated Releasing Properties and Vascular Effects in Vitro and in Vivo” (ACS Med Chem Lett, 2013).
Activity calls are given as the source filed them. The rule behind the calls is not given here.

Assays:
[1] = test system: Rattus norvegicus; experiment: Reduction of systolic blood pressure in rat at 0.1 mg/kg, po (reference value: 102% +/- 1%); type: functional, Artery; parameters: scale not given: the % may be the effect or the level left
[2] = Activation of KATP channel in HASMC assessed as membrane hyperpolarization at 1 mM using DiBac4(3) dye by spectrofluorimetric analysis relative to LCRK; details: Homo sapiens
How it was run: (§1)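 Cultured human aortic smooth muscle cells; membrane potential followed as change in relative fluorescence of a potential-sensitive dye. Test agent added at increasing concentrations up to 1 mM. Response expressed as % of maximal hyperpolarization produced by levcromakalim 10 μM (reference KATP opener). Mean with SEM.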

[3] = test system: Aorta; experiment: Inhibition of noradrenaline-induced vasoconstriction in Wistar rat endothelium-denuded thoracic aortic ring at 1 mM after 20 mins; type: functional, tissue-based
How it was run: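 Endothelium-denuded rat aortic rings preincubated with test agent, NaHS or vehicle, then given cumulative noradrenaline. Contraction expressed as % of a prior response to 60 mM KCl.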

[4] = Activation of KATP channel in HASMC assessed as membrane hyperpolarization using DiBac4(3) dye by spectrofluorimetric analysis relative to LCRK; details: Homo sapiens; how it was run: as §1
[5] = Induction of H2S release in Tyrode buffer after 15 mins; type: physicochemical; details: 0.25 h
How it was run: (§2)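 Incubation in Tyrode buffer, the medium used for functional tests, with or without rat aortic ring tissue. No L-cysteine or glutathione added. H2S recorded continuously by amperometry; concentration reported 15 min after addition. Mean with SEM.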

[6] = Induction of H2S release in Tyrode buffer in presence of Wistar rat endothelium-denuded thoracic aortic ring; type: functional; details: TDE = time-dependent effect; how it was run: as §2
[7] = Induction of H2S release in PBS buffer 10x at pH 7.4 at 1 mM in presence of glutathione; type: physicochemical; details: pH 7.4, 1000 µM
How it was run: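 Release measured amperometrically in assay buffer (pH 7.4, 35–37 °C), test agent 1 mM, with reduced glutathione added as the thiol. Continuous H2S–time curves recorded. Mean with SEM.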

| Activity [4] | Activity [5] | Activity [7] | Structure (SMILES) | Activity [1] | Activity [2] | inhibition [3] | Activity [6] |
| --- | --- | --- | --- | --- | --- | --- | --- |
| – | – | – | [Na+].[SH-] [SODIUM HYDROSULFIDE] | 91% | 52% | Active | – |
| Dose-dependent effect | 0.24 µM | Active | NC(=S)c1ccc(O)cc1 | 89% | 79% | Active | tde |
